Source: PubChem BioAssay (several laboratories)
FLuc stim CS – FLuc activators, initial screening, artefact control for FLuc-dependent activation tests, biochemical, ATPlite luminescence; ATPlite luciferase biochemical, 10 min; 0 = ATP-free wells, 1 = DMSO control; activation factor at 10 µM; 200,000 tested, under 10 active;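 active = luciferase activation factor, scaled between plate controls, of at least 2 with compound at 10 µM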
Target sequence (P08659 whole entry, looked up): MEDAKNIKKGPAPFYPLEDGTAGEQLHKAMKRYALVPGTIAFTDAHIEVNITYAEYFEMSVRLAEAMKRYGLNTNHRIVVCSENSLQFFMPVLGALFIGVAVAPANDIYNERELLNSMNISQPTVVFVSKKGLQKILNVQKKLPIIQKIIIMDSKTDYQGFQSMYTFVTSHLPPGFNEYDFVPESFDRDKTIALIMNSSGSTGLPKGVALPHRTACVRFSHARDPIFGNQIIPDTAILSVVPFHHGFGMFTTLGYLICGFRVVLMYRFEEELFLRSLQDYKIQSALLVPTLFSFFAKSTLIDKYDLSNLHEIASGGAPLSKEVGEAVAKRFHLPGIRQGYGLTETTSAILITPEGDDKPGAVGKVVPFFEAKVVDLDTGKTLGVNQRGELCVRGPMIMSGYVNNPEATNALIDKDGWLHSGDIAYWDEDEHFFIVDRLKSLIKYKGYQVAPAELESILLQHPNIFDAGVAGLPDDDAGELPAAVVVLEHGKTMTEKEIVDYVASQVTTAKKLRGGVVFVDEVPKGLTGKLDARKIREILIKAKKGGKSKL
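Material: luciferase plus luciferin reagent, cell-free. Medium: PBS buffer for ATP. Also added: ATP substrate, dispensed from a 10.24 µM working solution in PBS. Doses: test compounds dosed from 2 mM stocks in 100% DMSO. Incubation: 10 min post-reagent at room temperature. Technique: light output (luminescence). Read-out basis: luminescence gain marking luciferase activators.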
Diaphorase act – compounds boosting diaphorase resazurin reduction – biochemical, uHTS, resorufin fluorescence, counter-screen for diaphorase-coupled primary assays, primary screen | Diaphorase/resazurin coupled assay, 16 min; hits give high values; 1 = vehicle wells, 0 = NADH-free wells | activation factor at 20 µM | 190,000 tested, 0.005% active;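 active = diaphorase activity raised at least twofold by the compound at 20 µM; inactive = activation factor below 2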
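Measured by – red resorufin fluorescence at 544/590 nm excitation/emission · Test system – Clostridium kluyveri diaphorase, purified enzyme · Incubation – reaction time 16 min, room temperature · Buffer or medium – 50 mM HEPES pH 7.4 with 4.542 mM MgCl2, 0.005% Tween 20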
ABCG2 inh – ABCG2 efflux pump inhibitors, primary screen, multiplex with ABCB1, IgMXP3 cells, flow cytometry | JC-1 efflux | 190,000 tested, 0.1% active | AID 1325, 2008 | inhibition, % at 6.6 µM;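 active = inhibition above 80%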
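Measure – % inhibition of efflux relative to nicardipine and DMSO · Test system – ABCG2 IgMXP3 and barcoded ABCB1 CCRF-Adr cell mix · Control set – nicardipine as high control, DMSO as low control · Compound – one concentration, 6.6 µM final · Signal – flow cytometry of retained JC-1 fluorescence · Timing – 10 min exposure at 25 °C with rotation, no wash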
ABCB6 inh 2 – ABCB6 transporter inhibitors, primary screen, K562-ABCB6 cells, flow cytometry, MLPCN library; ATP-binding cassette sub-family B member 6 (Homo sapiens), Q9NP58; K562-ABCB6 porphyrin accumulation, 1 h; hits give low values; fluorescence ratio to DMSO, % at 10 µM; 360,000 tested, 0.19% active; AID 602162, 2011;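 active = fluorescence ratio to DMSO below 75%, the collection mean minus 3 SD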;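 also: signal is porphyrin accumulated inside mitochondria; lower ratio means ABCB6 inhibition with less porphyrin fluorescence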
ABCB1 inh – ABCB1 efflux pump inhibitors, primary screen, cell-based, multiplex, flow cytometry, ABCG2 counter-screen; CCRF-Adr cells, JC-1 efflux; inhibition, % at 6.6 µM; 190,000 tested, 0.067% active; in the data active = inhibition above about 40%;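 also: higher value means more JC-1 retained so stronger ABCB1 efflux block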
FLuc inh counter – firefly luciferase enzyme inhibitors, primary screen, artefact control for luciferase-based inhibitor screens, biochemical, luminescence, ATPLite | AID 1006, 2008 | inhibition, % at 10 µM | 10 min | 200,000 tested, 1.5% active;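 active = inhibition above about 50% when tested at 10 µM, limit read from the data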
Of the large screens only hits and unclear results are named; the others gave an inactive call. The sample as a whole holds a higher share of hits than the screen did.

Cc1ccc(/C(N)=N/OC(=O)c2cccs2)cc1	FLuc inh counter 74
CCOC(=O)c1c(C)[nH]c(C)c1S(=O)(=O)NC(C)Cc1ccco1 (centres undefined)	none (no result: FLuc stim CS, Diaphorase act, ABCG2 inh, ABCB1 inh, FLuc inh counter)
CCCCn1c(N)c(N(CC(C)C)C(=O)CC2CCCC2)c(=O)[nH]c1=O	none (no result: FLuc stim CS, Diaphorase act, ABCG2 inh, ABCB1 inh, FLuc inh counter)
C/C(=N\NS(=O)(=O)c1c(C)cc(C)cc1C)c1ccncc1	none (no result: FLuc stim CS, Diaphorase act, ABCG2 inh, ABCB1 inh, FLuc inh counter)
O=C(NCCOc1ccccc1)c1ccc2c(c1)OCO2	FLuc inh counter 50.8
O=C(Nc1ccc(NC(=O)c2ccc3c(c2)OCCO3)cc1)c1ccccc1	none (no result: FLuc stim CS, Diaphorase act, ABCG2 inh, ABCB1 inh, FLuc inh counter)
CCC(=O)Oc1ccc(NC(=O)c2ccco2)cc1	FLuc inh counter 61
CC1C(=O)N2CCCc3cc(NS(=O)(=O)c4ccccc4)cc1c32 (centres undefined)	none (no result: FLuc stim CS, Diaphorase act, ABCG2 inh, ABCB1 inh, FLuc inh counter)
COc1ccc(NC(=O)Nc2ccc3c(c2)C(=O)N([C@H](C)CO)C[C@H](C)[C@@H](CN(C)C(=O)Nc2ccc(OC)cc2)O3)cc1	none (no result: FLuc stim CS, Diaphorase act, ABCG2 inh, ABCB1 inh, FLuc inh counter)
Cc1[nH]n(-c2cccc(Cl)c2)c(=O)c1C=NCc1ccco1	FLuc inh counter 65
C(=N\Nc1nncc2ccccc12)/c1ccccc1	none (no result: FLuc stim CS, Diaphorase act, ABCG2 inh, ABCB1 inh, FLuc inh counter)
COc1ccc(/C=C/C(=O)Nc2ccccc2C(=O)O)cc1	FLuc inh counter 95
S=c1[nH]nc(C2CCCCC2)n1/N=C/c1cccc(Cl)c1Cl	none (no result: FLuc stim CS, Diaphorase act, ABCG2 inh, ABCB1 inh, FLuc inh counter)
CN(C(=O)c1ccccc1)c1nc2ccccc2s1	FLuc inh counter 84
N#Cc1c(NC(=O)c2ccccc2)sc2c1CCCCC2	FLuc inh counter 55
Cc1cccc(/C(N)=N/OC(=O)c2cccs2)c1	FLuc inh counter 90
Cc1ccc(-c2nc(N/N=C/c3ccncc3)c3ccccc3n2)cc1	FLuc inh counter 98
Cc1ccc(C(=O)COC(=O)CNC(=O)c2cccs2)cc1	none
Clc1nnc(N/N=C/c2ccccc2)c2ccccc12	FLuc inh counter 69
O=C(Nc1ccc(-c2ccc3nncn3n2)cc1)C1CCCC1	FLuc inh counter 52
COc1ccc(OC)c(Cc2nnc(CCC(=O)N3CCN(C4CCCC4)CC3)o2)c1	none (no result: FLuc stim CS, Diaphorase act, ABCG2 inh, ABCB1 inh, FLuc inh counter)
Cc1ccc(N(CC(=O)NC2CCCC2)C(=O)c2nsc(Cl)c2Cl)cc1	none (no result: FLuc stim CS, Diaphorase act, ABCG2 inh, ABCB1 inh, FLuc inh counter)
Cc1ccc(C)c(N2CCN(C(=O)c3ccc(N4CCCC4=O)cc3)CC2)c1	none (no result: FLuc stim CS, Diaphorase act, ABCG2 inh, ABCB1 inh, FLuc inh counter)
NC(=O)c1ccccc1NC(=O)/C=C/c1cccc(Cl)c1	FLuc inh counter 56
Cc1ccnc(NC(=O)c2ccc3c(c2)C(=O)N(CC2CCCO2)C3=O)c1 (centres undefined)	FLuc inh counter 56.2
O=c1oc2ccccc2cc1-c1nc(-c2ccccc2)no1	FLuc inh counter 75
COc1ccccc1NC(=O)COC(=O)/C=C/c1ccc2c(c1)OCO2	none
CCC(=O)Nc1cccc(-c2cn3ccsc3n2)c1	none
CCC(=O)OCC(=O)c1cc(C)n(-c2ccc(Br)cc2)c1C	FLuc inh counter 59.2
O=C(Nc1ccc([N+](=O)[O-])cc1)Nc1ccc(OC(F)F)c(Cl)c1	ABCG2 inh 86
CCOc1ccc(OCC)c(NC(=O)CN2CCN(c3cccc(C)c3C)CC2)c1	ABCG2 inh 95
c1cn2cc(-c3ccc4c(c3)OCO4)nc2s1	FLuc inh counter 78
Cc1ccc(/C=N/Nc2nnc(Cl)c3ccccc23)cc1	FLuc inh counter 94
O=C(/C=C/c1ccccc1Cl)Nc1ccccc1	none (no result: FLuc stim CS, Diaphorase act, ABCG2 inh, ABCB1 inh, FLuc inh counter)
O=C(Nc1sc2c(c1C(=O)O)CCCCC2)c1ccccc1	FLuc inh counter 72
Cc1ccc(-n2c(C)cc(C(=O)COC(=O)C3=NNC(=O)CC3)c2C)cc1	none
Cc1cc(/C=C(\C#N)C(=O)Nc2ccccc2)c(C)n1-c1cccnc1	FLuc inh counter 51
Clc1ccccc1-c1nnc(-c2ccc3c(c2)OCO3)o1	FLuc inh counter 80
